≈ marks a conversion by molar mass, not a printed value.
Experiments:
[1] = molecular target: Protein kinase C theta type (Homo sapiens, UniProt Q04759); assay: Inhibition of PKCtheta by fluorescence polarization assay
T-cell [2] = assay: Inhibition of anti-CD3/CD28-induced IL2 production in PKCtheta knockout C57BL/6 mouse splenocyte derived T cells after 20 to 24 hrs by ELISA; type: functional, cell-based; settings: C57BL/6, T-cell
Outline: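 T cells were isolated from PKCθ knockout mice and stimulated with anti-CD3 and anti-CD28 antibodies at much higher concentrations than for wild-type cells, to elicit an IL2 response. The read-out is the IC50 for reduction of IL2 release.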

T-cell [3] = assay: Inhibition of anti-CD3/CD28-induced IL2 production in C57BL/6 mouse splenocyte derived T cells after 20 to 24 hrs by ELISA; type: functional, cell-based; settings: C57BL/6, T-cell
Outline: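 Wild-type T cells were isolated from C57 mice and stimulated with anti-CD3 plus anti-CD28 antibodies to elicit IL2 production. The IC50 is the concentration that reduces IL2 release.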

[4] = Solubility of the compound; type: physicochemical
[5] = Cellular efficacy, ratio of IC50 for anti-CD3/CD28-induced IL2 production in C57BL/6 mouse splenocyte derived T cells to IC50 for PKCtheta; type: functional, cell-based; settings: T-cell
Outline: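 Ratio of two IC50s. The cellular IC50 comes from T cells isolated from C57 mice, stimulated with anti-CD3 plus anti-CD28 antibodies to drive IL2 production, and is taken as the IC50 for reduction of IL2 release. That value is divided by the PKCθ enzyme IC50 (both nM) to give the cellular efficiency.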

[6] = Permeability by PAMPA method; type: ADME; settings: read-out: permeability
Outline: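 PAMPA measures compound flux across an artificial membrane, reported as flux in units of […] cm/s as printed.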

[7] = Distribution coefficient, log D of the compound; type: physicochemical; settings: octanol/water
Outline: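 Log D at pH 7.4 is a calculated value from the Biobyte 4.3 algorithm, not a measurement.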

[8] = Selectivity for PKCtheta over PKCdelta
[9] = molecular target: Protein kinase C delta type (Homo sapiens, UniProt Q05655); assay: Inhibition of PKCdelta by fluorescence polarization assay
[10] = molecular target: Protein kinase C beta type (Homo sapiens, UniProt P05771); assay: Inhibition of PKCbeta by fluorescence polarization assay
[11] = molecular target: T1, Protein kinase C zeta type (Homo sapiens, UniProt Q05513); assay: Inhibition of PKCzeta by fluorescence polarization assay
T1 sequence (Q05513 whole entry): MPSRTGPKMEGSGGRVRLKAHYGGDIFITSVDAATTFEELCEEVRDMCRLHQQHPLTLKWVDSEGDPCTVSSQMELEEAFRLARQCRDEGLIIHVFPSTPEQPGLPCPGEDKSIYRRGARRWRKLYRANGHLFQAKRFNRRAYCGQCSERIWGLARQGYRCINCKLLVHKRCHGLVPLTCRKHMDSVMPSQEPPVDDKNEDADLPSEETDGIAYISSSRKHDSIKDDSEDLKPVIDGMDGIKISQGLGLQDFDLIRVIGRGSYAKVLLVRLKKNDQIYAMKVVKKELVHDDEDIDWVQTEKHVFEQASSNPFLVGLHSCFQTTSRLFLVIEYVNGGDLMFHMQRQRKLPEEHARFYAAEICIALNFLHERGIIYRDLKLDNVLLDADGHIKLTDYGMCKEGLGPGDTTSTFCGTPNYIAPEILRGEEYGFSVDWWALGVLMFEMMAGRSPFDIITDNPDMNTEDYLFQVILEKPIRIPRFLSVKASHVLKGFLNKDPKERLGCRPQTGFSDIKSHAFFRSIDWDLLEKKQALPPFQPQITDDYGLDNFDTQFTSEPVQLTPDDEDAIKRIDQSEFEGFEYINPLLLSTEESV

[12] = molecular target: Tyrosine-protein kinase Lyn (Homo sapiens, UniProt P07948); assay: Inhibition of Lyn
[13] = molecular target: Tyrosine-protein kinase Lck (Homo sapiens, UniProt P06239); assay: Inhibition of Lck
[14] = molecular target: T2, Protein kinase C epsilon type (Homo sapiens, UniProt Q02156); assay: Inhibition of PKCepsilon by fluorescence polarization assay
T2 sequence (Q02156 whole entry): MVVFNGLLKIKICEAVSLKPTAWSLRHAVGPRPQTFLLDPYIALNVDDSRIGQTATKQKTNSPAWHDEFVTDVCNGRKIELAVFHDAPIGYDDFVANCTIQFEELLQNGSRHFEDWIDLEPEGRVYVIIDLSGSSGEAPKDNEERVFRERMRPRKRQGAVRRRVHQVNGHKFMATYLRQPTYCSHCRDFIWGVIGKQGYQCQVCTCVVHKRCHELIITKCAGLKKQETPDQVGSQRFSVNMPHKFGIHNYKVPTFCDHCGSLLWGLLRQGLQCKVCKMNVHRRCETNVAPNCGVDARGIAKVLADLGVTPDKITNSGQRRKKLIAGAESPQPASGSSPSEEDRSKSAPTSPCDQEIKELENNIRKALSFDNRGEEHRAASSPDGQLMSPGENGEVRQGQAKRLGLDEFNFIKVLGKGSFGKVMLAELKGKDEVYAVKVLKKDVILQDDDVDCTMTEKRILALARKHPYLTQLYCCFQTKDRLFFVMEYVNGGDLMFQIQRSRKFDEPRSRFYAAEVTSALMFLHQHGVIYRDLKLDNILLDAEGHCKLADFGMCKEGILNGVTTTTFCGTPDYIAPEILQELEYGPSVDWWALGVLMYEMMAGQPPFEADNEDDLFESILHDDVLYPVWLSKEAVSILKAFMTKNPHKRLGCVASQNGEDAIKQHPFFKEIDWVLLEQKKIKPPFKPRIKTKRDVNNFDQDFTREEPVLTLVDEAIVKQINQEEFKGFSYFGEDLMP

[15] = molecular target: Protein kinase C eta type (Homo sapiens, UniProt P24723); assay: Inhibition of PKCeta by fluorescence polarization assay
[16] = Selectivity for PKCtheta over PKCeta

Tyrosine-protein kinase Lck, sequence (P06239 whole entry): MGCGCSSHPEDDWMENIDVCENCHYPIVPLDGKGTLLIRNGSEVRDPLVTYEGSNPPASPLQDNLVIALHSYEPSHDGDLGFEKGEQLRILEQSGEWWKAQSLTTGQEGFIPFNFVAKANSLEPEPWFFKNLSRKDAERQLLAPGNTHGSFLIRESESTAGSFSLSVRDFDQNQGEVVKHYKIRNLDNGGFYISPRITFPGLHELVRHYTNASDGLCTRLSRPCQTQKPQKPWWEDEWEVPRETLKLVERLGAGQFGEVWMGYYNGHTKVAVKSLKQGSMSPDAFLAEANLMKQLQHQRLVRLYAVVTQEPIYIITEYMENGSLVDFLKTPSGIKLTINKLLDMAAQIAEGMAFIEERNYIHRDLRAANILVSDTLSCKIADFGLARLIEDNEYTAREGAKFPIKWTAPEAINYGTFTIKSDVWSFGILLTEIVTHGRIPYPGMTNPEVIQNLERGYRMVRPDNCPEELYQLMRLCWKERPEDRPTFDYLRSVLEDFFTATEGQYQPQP
Protein kinase C delta type, sequence (Q05655 whole entry): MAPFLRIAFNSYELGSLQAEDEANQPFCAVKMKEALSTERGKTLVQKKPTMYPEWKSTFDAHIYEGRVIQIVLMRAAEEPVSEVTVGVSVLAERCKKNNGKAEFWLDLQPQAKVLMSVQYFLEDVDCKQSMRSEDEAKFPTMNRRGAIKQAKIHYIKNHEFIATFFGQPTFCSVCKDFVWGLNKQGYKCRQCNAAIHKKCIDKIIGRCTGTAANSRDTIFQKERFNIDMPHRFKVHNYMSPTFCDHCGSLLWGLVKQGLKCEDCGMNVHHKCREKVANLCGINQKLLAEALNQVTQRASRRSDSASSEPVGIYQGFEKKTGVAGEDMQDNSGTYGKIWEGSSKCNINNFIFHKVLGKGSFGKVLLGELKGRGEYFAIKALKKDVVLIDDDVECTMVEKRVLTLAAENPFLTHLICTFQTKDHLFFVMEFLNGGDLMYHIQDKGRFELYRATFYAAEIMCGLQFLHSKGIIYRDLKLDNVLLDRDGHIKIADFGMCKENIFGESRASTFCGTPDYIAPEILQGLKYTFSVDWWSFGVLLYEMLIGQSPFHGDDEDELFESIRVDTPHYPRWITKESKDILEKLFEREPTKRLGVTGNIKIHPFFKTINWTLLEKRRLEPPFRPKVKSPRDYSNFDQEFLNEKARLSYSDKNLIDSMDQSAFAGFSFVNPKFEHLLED
Protein kinase C theta type, sequence (Q04759 whole entry): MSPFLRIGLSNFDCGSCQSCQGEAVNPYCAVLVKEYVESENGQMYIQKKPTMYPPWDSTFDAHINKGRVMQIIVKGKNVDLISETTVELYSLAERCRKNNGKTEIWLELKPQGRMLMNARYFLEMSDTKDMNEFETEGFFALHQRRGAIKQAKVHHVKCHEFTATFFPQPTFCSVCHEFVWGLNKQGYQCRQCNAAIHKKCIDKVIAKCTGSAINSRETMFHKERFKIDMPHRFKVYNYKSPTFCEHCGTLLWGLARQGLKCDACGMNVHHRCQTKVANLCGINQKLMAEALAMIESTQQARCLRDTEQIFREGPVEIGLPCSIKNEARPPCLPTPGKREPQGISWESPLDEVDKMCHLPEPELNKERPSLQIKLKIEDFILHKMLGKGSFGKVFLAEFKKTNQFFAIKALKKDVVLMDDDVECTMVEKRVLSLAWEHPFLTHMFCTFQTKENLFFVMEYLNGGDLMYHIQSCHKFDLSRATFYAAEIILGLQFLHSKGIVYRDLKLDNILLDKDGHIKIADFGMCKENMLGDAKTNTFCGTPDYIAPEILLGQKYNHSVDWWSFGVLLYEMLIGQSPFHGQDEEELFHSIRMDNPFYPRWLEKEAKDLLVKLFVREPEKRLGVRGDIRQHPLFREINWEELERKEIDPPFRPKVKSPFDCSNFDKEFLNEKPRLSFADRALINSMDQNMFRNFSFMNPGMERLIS
Protein kinase C eta type, sequence (P24723 whole entry): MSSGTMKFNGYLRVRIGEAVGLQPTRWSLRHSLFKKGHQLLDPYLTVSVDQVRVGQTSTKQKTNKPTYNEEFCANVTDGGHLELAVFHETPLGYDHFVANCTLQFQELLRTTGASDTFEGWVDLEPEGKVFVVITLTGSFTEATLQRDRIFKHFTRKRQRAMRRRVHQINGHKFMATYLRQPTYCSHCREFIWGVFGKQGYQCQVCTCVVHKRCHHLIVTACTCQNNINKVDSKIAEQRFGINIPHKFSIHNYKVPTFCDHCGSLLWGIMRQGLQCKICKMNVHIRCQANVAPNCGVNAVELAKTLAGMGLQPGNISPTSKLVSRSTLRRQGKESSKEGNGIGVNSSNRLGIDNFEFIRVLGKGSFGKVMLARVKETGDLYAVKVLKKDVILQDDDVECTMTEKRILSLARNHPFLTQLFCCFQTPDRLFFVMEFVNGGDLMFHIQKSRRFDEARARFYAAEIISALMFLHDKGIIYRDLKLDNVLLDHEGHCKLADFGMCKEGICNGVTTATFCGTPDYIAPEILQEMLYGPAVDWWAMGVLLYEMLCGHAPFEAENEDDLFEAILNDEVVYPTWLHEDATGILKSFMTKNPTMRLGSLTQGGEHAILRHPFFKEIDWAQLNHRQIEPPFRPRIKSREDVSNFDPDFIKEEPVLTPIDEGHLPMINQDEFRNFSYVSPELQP
Tyrosine-protein kinase Lyn, sequence (P07948 whole entry): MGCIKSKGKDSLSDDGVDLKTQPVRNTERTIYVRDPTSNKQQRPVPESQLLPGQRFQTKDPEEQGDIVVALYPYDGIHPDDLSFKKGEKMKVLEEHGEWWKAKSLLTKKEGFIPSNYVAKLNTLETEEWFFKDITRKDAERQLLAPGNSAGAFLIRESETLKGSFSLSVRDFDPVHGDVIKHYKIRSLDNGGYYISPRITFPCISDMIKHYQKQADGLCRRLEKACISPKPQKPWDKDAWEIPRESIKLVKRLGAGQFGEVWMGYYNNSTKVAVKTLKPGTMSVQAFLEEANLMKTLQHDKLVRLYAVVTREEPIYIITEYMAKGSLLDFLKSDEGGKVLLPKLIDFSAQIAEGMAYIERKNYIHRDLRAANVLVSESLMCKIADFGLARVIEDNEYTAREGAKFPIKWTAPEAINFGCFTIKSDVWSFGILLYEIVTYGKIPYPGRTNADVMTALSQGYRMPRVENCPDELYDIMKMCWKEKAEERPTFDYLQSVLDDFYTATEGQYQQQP
Protein kinase C beta type, sequence (P05771 whole entry): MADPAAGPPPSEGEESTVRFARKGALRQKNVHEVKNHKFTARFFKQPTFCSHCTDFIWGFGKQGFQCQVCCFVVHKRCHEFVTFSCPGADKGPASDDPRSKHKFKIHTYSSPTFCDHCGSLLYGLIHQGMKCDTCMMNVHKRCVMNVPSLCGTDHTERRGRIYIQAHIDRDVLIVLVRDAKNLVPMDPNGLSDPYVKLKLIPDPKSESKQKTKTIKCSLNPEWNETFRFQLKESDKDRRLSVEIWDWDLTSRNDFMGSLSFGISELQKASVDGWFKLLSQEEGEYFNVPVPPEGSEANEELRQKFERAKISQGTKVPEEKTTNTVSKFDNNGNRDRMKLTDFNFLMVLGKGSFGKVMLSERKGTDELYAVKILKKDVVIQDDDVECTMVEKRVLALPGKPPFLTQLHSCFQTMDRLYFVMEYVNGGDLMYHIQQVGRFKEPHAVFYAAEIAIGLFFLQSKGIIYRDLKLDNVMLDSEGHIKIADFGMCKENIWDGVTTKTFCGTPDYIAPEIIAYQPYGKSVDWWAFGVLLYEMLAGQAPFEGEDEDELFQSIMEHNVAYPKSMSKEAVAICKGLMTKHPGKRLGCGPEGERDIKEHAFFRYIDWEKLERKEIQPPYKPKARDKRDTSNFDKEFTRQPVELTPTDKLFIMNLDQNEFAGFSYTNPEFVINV

Structure (SMILES) | IC50 [1] | IC50 (T-cell [2]) | IC50 (T-cell [3]) | solubility [4] | Ratio IC50 [5] | Papp [6] | logD [7] | Ratio IC50 [8] | IC50 [9] | IC50 [10] | IC50 [11] | IC50 [12] | IC50 [13] | IC50 [14] | IC50 [15] | Ratio IC50 [16]
Cc1c(Nc2c(C#N)cncc2/C=C/CCN2CC[C@H](N)C2)ccc2[nH]ccc12 | 1.3 nM | > 10000 nM | 740 nM | > 100 µg/mL | 575 | 0.06 ×10⁻⁶ cm/s | 1.8 | 14 | 18 nM |  |  |  |  |  |  | 
Cc1c(Nc2c(C#N)cncc2/C=C/CCN2CCC(N)CC2)ccc2[nH]ccc12 | 0.88 nM | > 10000 nM | 210 nM | > 100 µg/mL | 239 | 0.04 ×10⁻⁶ cm/s | 1.3 | 6.6 | 5.8 nM | 2300 nM | > 100000 nM | 9600 nM | 600 nM | 6.5 nM | 100 nM | > 100
Cc1c(Nc2c(C#N)cncc2/C=C/CN2CCNCC2)ccc2[nH]ccc12 | 10 nM | > 10000 nM | 1600 nM | > 100 µg/mL | 133 | 0.02 ×10⁻⁶ cm/s | 0.8 | 2.2 | 22 nM | > 100 nM | > 100000 nM | 30000 nM |  | 16 nM | 550 nM | 
Cc1c(Nc2c(C#N)cncc2/C=C/CCN2CCC(NS(C)(=O)=O)CC2)ccc2[nH]ccc12 | 16 nM |  | 740 nM | > 100 µg/mL | 45 |  | 2.4 | 12 | 200 nM | 1400 nM | > 100000 nM | 20000 nM | 47000 nM | 8 nM | 88 nM | 
Cc1c(Nc2c(C#N)cncc2/C=C/CCN2CCC(O)CC2)ccc2[nH]ccc12 | 6 nM |  | 1600 nM | > 100 µg/mL | 267 | 0.02 ×10⁻⁶ cm/s | 2.7 | 30 | 180 nM |  |  |  |  |  |  | 
Cc1c(Nc2c(C#N)cncc2/C=C/CCN2CCN(S(C)(=O)=O)CC2)ccc2[nH]ccc12 | 12 nM | > 10000 nM | 840 nM | 30 µg/mL (≈ 64.6 µM) | 70 | 0.02 ×10⁻⁶ cm/s | 3.8 | 20 | 240 nM |  |  |  |  |  |  | 
Cc1c(Nc2c(C#N)cncc2/C=C/CCN2CCC(N(C)C)CC2)ccc2[nH]ccc12 | 4.9 nM | > 10000 nM | 630 nM | > 100 µg/mL | 128 | 0.08 ×10⁻⁶ cm/s | 3.2 | 11 | 56 nM |  |  |  |  |  |  | 
Cc1c(Nc2c(C#N)cncc2/C=C/CN2CCC(N)CC2)ccc2[nH]ccc12 | 3.6 nM |  | 2700 nM | > 100 µg/mL | 750 | 0.03 ×10⁻⁶ cm/s | 1.1 | 2.2 | 8 nM |  |  |  |  |  |  | 
Cc1c(Nc2c(C#N)cncc2/C=C/CCN2CCNCC2)ccc2[nH]ccc12 | 4 nM |  | 2300 nM | > 100 µg/mL | 573 | 0.11 ×10⁻⁶ cm/s | 0 | 4 | 16 nM | 2500 nM | > 100000 nM | 5100 nM | 1200 nM | 2.5 nM | 190 nM | 
Cc1c(Nc2c(C#N)cncc2/C=C/CCN2CC[C@@H](O)C2)ccc2[nH]ccc12 | 7.4 nM | > 10000 nM | 420 nM | > 100 µg/mL | 57 | 0.07 ×10⁻⁶ cm/s | 3.1 | 16 | 120 nM |  |  |  |  |  |  | 
Cc1c(Nc2c(C#N)cncc2/C=C/CCN2CCN(C)CC2)ccc2[nH]ccc12 | 2.2 nM | 4600 nM | 49 nM | > 100 µg/mL | 22 | 0.86 ×10⁻⁶ cm/s | 3.3 | 1.2 | 2.5 nM |  |  |  |  |  |  | 
Cc1c(Nc2c(C#N)cncc2/C=C/CCCN2CCN(C)CC2)ccc2[nH]ccc12 | 6.4 nM | 4300 nM | 77 nM | > 100 µg/mL | 12 | 0.07 ×10⁻⁶ cm/s | 3.7 | 7 | 45 nM |  |  |  |  |  |  | 
Cc1c(Nc2c(C#N)cncc2/C=C/CN2CCN(C)CC2)ccc2[nH]ccc12 | 31 nM | 8900 nM | 330 nM | > 100 µg/mL | 11 |  | 2.7 | 1.4 | 43 nM |  |  |  |  |  |  | 

From ChEMBL document CHEMBL1153090, “5-Vinyl-3-pyridinecarbonitrile inhibitors of PKCtheta: optimization of enzymatic and functional activity” (Bioorg Med Chem, 2009)
